Reference: ChEMBL document CHEMBL1139413, “Discovery of the first potent and orally efficacious agonist of the orphan G-protein coupled receptor 119” (J Med Chem, 2008)
Values joined by “and” are separate entries in the source; they are usually repeats but may differ in a detail not shown here. Equal values may be shown once. Each block holds one molecule with its values, some of them ahead of it. Active and inactive are the calls of the source. No cut-off for these calls is given here.

Experiments:
[1] = biological target: T1, Glucose-dependent insulinotropic receptor (Homo sapiens, UniProt Q8TDV5); assay: Agonist activity at […] transfected in Xenopus dermal melanophore assessed as dispersion of melatonin-induced pigmentation; type: functional
T1 sequence (Q8TDV5 whole entry): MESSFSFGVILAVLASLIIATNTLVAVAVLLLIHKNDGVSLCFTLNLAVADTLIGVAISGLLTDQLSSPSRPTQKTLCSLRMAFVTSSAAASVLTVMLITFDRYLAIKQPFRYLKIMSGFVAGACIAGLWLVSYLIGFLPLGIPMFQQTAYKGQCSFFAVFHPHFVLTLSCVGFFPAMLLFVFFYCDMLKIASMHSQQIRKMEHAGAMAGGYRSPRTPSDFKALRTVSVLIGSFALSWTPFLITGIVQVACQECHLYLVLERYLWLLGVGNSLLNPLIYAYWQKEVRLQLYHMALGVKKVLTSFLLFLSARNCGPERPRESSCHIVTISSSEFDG
Summary of the method: (§1)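 Cultured Xenopus dermal melanophores transiently transfected with GPR119 plasmid, plated in 384-well format. At 48 h post-transfection, pigment aggregated with melatonin (10nM, 1 h), then compounds applied for 1 h. Pigment dispersion read as absorbance (light transmission) to build concentration-response curves; EC50 with log SD, number of determinations given.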

[2] = Cmax in C57BL/6J mouse at 10 mg/kg, po; type: ADME, organism-based; set-up: dose 10 mg/kg, route oral; details: in vivo
Summary of the method: (§2)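 Mouse oral PK: C57/bl6J mice given a single 10 mg/kg po dose; plasma exposure profile used to derive tmax, Cmax, AUC (area under exposure curve) and terminal t1/2. No iv arm run in mouse.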

Mus musculus [3] = assay: Increase in glucose dependent insulin release in GPR119 deficient C57BL/6J mouse at 20 mg/kg, po by oral glucose tolerance test; type: functional, organism-based; set-up: dose 20 mg/kg
[4] = Tmax in Sprague-Dawley rat at 10 mg/kg, po; type: ADME, organism-based; set-up: dose 10 mg/kg, route oral; details: in vivo
Summary of the method: (§3)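 Rat oral PK: single 10 mg/kg po dose; plasma tmax, Cmax, AUC, terminal t1/2 determined, with oral bioavailability (%F) also reported.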

[5] = Agonist activity at GPR119 in hamster HIT-T15 cells stimulation of assessed as cAMP production; type: functional, cell-based; details: Cricetinae
[6] = Half life in Sprague-Dawley rat at 10 mg/kg, po; type: ADME, organism-based; set-up: dose 10 mg/kg, route oral; details: in vivo; summary of the method: as §3
[7] = biological target: T2, Glucose-dependent insulinotropic receptor (Rattus norvegicus) (UniProt Q7TQN8); assay: Agonist activity at rat GPR119 transfected in Xenopus dermal melanophore assessed as dispersion of melatonin-induced pigmentation; type: functional; summary of the method: as §1
T2 sequence (whole entry): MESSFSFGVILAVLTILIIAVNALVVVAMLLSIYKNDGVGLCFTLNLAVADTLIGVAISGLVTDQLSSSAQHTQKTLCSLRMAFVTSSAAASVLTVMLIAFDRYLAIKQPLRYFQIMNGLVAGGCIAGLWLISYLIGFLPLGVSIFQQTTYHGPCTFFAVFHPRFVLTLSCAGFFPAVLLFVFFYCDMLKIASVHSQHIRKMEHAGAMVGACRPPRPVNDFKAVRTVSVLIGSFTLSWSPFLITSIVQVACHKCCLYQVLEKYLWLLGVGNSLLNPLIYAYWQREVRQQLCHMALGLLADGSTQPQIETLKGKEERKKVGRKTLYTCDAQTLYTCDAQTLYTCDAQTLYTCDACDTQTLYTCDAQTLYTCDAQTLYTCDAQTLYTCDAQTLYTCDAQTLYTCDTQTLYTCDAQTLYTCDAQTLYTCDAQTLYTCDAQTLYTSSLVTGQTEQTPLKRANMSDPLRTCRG

[8] = biological target: Voltage-gated inwardly rectifying potassium channel KCNH2 (Homo sapiens, UniProt Q12809); assay: Inhibition of hERG upto 10 uM by patch clamp assay; type: toxicity
Summary of the method: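 hERG channel current measured by patch clamp, compound tested up to 10 µM.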

[9] = AUC in C57BL/6J mouse at 10 mg/kg, po; type: ADME, organism-based; set-up: dose 10 mg/kg, route oral; details: plasma; summary of the method: as §2
Mus musculus [10] = assay: Increase in glucose dependent insulin release in wild type C57BL/6J mouse at 20 mg/kg, po by oral glucose tolerance test; type: functional, organism-based; set-up: dose 20 mg/kg
Mus musculus [11] = species on record: Mus musculus; assay: Increase in glucose dependent insulin release in diabetic KK/ay mouse by oral glucose tolerance test; type: functional, organism-based
Canis lupus familiaris = species on record: Canis lupus familiaris; assay: Agonist activity at dog GPR119 transfected in Xenopus dermal melanophore assessed as dispersion of melatonin-induced pigmentation; type: functional; summary of the method: as §1
Macaca fascicularis = species on record: Macaca fascicularis; assay: Agonist activity at cynomolgus monkey GPR119 transfected in Xenopus dermal melanophore assessed as dispersion of melatonin-induced pigmentation; type: functional; summary of the method: as §1
Rattus norvegicus = assay: Effect on glucose excursion in Sprague-Dawley rat at 30 mg/kg, po by oral glucose tolerance test; type: functional, organism-based; set-up: dose 30 mg/kg
[12] = Cmax in Sprague-Dawley rat at 10 mg/kg, po; type: ADME, organism-based; set-up: dose 10 mg/kg, route oral; details: in vivo; summary of the method: as §3
[13] = AUC in Sprague-Dawley rat at 10 mg/kg, po; type: ADME, organism-based; set-up: dose 10 mg/kg, route oral; details: plasma; summary of the method: as §3
[14] = Oral bioavailability in Sprague-Dawley rat at 10 mg/kg; type: ADME, organism-based; details: in vivo; summary of the method: as §3
[15] = Tmax in C57BL/6J mouse at 10 mg/kg, po; type: ADME, organism-based; set-up: dose 10 mg/kg, route oral; details: in vivo; summary of the method: as §2
[16] = Half life in C57BL/6J mouse at 10 mg/kg, po; type: ADME, organism-based; set-up: dose 10 mg/kg, route oral; details: in vivo; summary of the method: as §2
[17] = biological target: T3, Glucose-dependent insulinotropic receptor (Mus musculus) (UniProt Q7TQP3); assay: Agonist activity at mouse GPR119 transfected in Xenopus dermal melanophore assessed as dispersion of melatonin-induced pigmentation; type: functional; summary of the method: as §1
T3 sequence (whole entry): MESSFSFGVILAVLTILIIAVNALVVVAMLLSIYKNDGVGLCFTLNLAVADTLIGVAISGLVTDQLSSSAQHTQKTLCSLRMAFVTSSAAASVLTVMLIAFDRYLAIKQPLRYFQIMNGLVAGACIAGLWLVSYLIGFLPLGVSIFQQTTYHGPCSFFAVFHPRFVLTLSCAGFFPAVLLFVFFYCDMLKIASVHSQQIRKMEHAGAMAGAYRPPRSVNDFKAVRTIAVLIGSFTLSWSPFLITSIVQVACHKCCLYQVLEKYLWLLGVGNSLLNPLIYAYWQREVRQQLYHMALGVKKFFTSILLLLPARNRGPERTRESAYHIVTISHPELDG

[18] = Inhibition of cytochrome
[19] = biological target: T1, Glucose-dependent insulinotropic receptor; assay: Inverse agonist activity at GPR119 expressed in HEK293 cells assessed as cAMP level by flash plate assay; type: functional, cell-based
Summary of the method: (§4)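 HEK293 cells transiently transfected with GPR119; crude plasma membranes prepared 48 h post-transfection. Membrane adenylyl cyclase read by FlashPlate cAMP kit: 15 µg membrane protein, 60 min at room temperature in 20 mM HEPES pH 7.4 with 10 µM GTP, 0.1 mM ATP, 500 µM IBMX, 10 mM phosphocreatine, creatine phosphokinase. cAMP from on-plate standard curve; usually n = 1 or 2.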

[20] = biological target: T1, Glucose-dependent insulinotropic receptor; assay: Agonist activity at GPR119 expressed in HEK293 cells assessed as cAMP level by flash plate assay; type: functional, cell-based; summary of the method: as §4

Chain of Voltage-gated inwardly rectifying potassium channel KCNH2 (Q12809 whole entry): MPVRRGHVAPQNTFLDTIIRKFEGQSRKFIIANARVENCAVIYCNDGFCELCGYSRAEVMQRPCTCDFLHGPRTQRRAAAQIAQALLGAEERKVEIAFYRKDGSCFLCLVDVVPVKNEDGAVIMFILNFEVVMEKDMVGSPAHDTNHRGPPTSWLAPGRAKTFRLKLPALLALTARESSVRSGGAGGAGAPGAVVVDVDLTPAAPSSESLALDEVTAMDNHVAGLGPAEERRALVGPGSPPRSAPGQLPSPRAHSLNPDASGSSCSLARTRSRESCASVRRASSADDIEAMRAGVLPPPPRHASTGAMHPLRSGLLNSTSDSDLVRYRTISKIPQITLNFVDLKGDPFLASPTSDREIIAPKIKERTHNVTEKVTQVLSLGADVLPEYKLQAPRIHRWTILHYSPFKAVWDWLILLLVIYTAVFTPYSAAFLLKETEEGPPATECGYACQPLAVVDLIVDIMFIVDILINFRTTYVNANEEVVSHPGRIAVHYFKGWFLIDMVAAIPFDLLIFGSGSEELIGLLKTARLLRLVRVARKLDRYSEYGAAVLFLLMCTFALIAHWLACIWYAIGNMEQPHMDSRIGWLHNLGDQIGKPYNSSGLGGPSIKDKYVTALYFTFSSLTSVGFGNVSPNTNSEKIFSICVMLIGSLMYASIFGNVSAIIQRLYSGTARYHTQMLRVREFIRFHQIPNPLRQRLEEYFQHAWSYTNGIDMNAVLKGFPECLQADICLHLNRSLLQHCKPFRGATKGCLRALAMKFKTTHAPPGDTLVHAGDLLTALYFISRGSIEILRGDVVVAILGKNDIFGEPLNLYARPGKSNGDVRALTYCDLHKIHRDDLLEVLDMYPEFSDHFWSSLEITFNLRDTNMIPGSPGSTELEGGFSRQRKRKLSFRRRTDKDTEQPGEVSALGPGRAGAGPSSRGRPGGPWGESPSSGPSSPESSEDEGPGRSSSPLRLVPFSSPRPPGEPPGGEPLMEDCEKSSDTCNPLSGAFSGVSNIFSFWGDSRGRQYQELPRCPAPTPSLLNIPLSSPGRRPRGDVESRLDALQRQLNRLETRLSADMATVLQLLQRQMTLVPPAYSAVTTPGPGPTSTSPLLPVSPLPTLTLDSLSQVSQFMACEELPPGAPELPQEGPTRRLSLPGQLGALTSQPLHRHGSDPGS

SMILES: CCS(=O)(=O)c1ccc(Nc2ncnc(N3CCC(c4nc(C(C)C)[n-][o+]4)CC3)c2[N+](=O)[O-])c(F)c1
- EC50 [1]: 7 nM

SMILES: CS(=O)(=O)c1ccc(Nc2ncnc(N3CCC(c4nc(-c5cccc(C(F)(F)F)c5)no4)CC3)c2[N+](=O)[O-])cc1
- EC50 [1]: 24 nM

SMILES: CCOC(=O)C1CCN(c2ncnc(Oc3ccc(Br)cc3)c2[N+](=O)[O-])CC1
- IC50 [19]: 50 nM

SMILES: CCOC(=O)C1CCN(c2ncnc(Nc3ccc(S(C)(=O)=O)cc3)c2[N+](=O)[O-])CC1
- EC50 [20]: 1200 nM

SMILES: CC(C)c1nc(C2CCN(c3ncnc(Nc4ccc(S(=O)(=O)C(C)C)cc4F)c3[N+](=O)[O-])CC2)[o+][n-]1
- EC50 [1]: 7.9 nM

SMILES: CS(=O)(=O)c1ccc(Nc2ncnc(N3CCC(c4nc(C5CC5)no4)CC3)c2[N+](=O)[O-])cc1
- EC50 [1]: 25 nM

SMILES: CS(=O)(=O)c1ccc(Nc2ncnc(N3CCC(c4nc(-c5cccnc5)[n-][o+]4)CC3)c2[N+](=O)[O-])cc1
- EC50 [1]: 660 nM

SMILES: CCOC(=O)C1CCN(c2ncnc(Oc3ccc(S(C)(=O)=O)cc3)c2[N+](=O)[O-])CC1
- EC50 [20]: 1900 nM

SMILES: CS(=O)(=O)c1ccc(Nc2ncnc(N3CCC(c4nc(CC5CC5)no4)CC3)c2[N+](=O)[O-])cc1
- EC50 [1]: 160 nM

SMILES: CCOC(=O)C1CCN(c2ncnc(Oc3cc(C(F)(F)F)nn3C)c2[N+](=O)[O-])CC1
- IC50 [19]: 84 nM

SMILES: CCOC(=O)C1CCN(c2ncnc(Oc3ccc(S(N)(=O)=O)cc3)c2[N+](=O)[O-])CC1
- EC50 [20]: 3000 nM

SMILES: CCOC(=O)C1CCN(c2ncnc(Nc3ccc(-n4cncn4)cc3)c2[N+](=O)[O-])CC1
- EC50 [20]: 400 nM

SMILES: CCOC(=O)C1CCN(c2ncnc(Oc3ccc(C(=O)CC(=O)OC)cc3)c2[N+](=O)[O-])CC1
- EC50 [20]: 1000 nM

SMILES: CCOC(=O)C1CCN(c2ncnc(Oc3ccc(CCC(C)=O)cc3)c2[N+](=O)[O-])CC1
- EC50 [20]: 1700 nM

SMILES: CCOC(=O)C1CCN(c2ncnc(Oc3ccc(-n4cncn4)cc3)c2[N+](=O)[O-])CC1
- EC50 [20]: 2500 nM

SMILES: CCOC(=O)C1CCN(c2ncnc(Oc3ccc(OCCOC)cc3)c2[N+](=O)[O-])CC1
- IC50 [19]: 500 nM

Now from value to molecule, other results behind:

- EC50 [1]: 1.5 nM
SMILES: CC(C)(C)c1noc(C2CCN(c3ncnc(Nc4ccc(S(C)(=O)=O)cc4)c3[N+](=O)[O-])CC2)n1

- EC50 [1]: 3.4 nM
SMILES: CC(C)c1noc(C2CCN(c3ncnc(Nc4ccc(S(C)(=O)=O)c(F)c4)c3[N+](=O)[O-])CC2)n1

- Cmax [2]: 4980 ng/mL
- Tmax [4]: 1 h
- EC50 [5]: 4.7 nM
- half-life [6]: 66 min
- Activity [7]: 14 nM
- EC50 [1]: 0.68 nM
- AUC [9]: 19800 ng·h/mL
- Cmax [12]: 126 ng/mL and 250 nM
- AUC [13]: 263 ng·h/mL
- bioavailability [14]: 12%
- Tmax [15]: 30 min
- half-life [16]: 204 min
- Activity [17]: 12 nM
- Activity [18]: inactive
SMILES: CC(C)c1noc(C2CCN(c3ncnc(Nc4ccc(S(C)(=O)=O)cc4F)c3[N+](=O)[O-])CC2)n1
- Activity (Mus musculus [3]): inactive
- Activity [8]: Not Active
- Activity (Mus musculus [10]): Active
- Activity (Mus musculus [11]): Active
- Activity (Canis lupus familiaris): 1.6 nM
- Activity (Macaca fascicularis): 0.4 nM
- Activity (Rattus norvegicus): inactive

- EC50 [1]: 17 nM
SMILES: CCS(=O)(=O)c1ccc(Nc2ncnc(N3CCC(c4nc(C(C)C)no4)CC3)c2[N+](=O)[O-])cc1

- EC50 [1]: 7.8 nM
SMILES: CC(C)c1noc(C2CCN(c3ncnc(Nc4ccc(S(=O)(=O)C(C)C)cc4)c3[N+](=O)[O-])CC2)n1

- EC50 [1]: 17.1 nM
SMILES: CC[S+]([O-])c1ccc(Nc2ncnc(N3CCC(c4nc(C(C)C)no4)CC3)c2[N+](=O)[O-])cc1 (stereo not drawn)

- EC50 [1]: 260 nM
SMILES: Cc1noc(C2CCN(c3ncnc(Nc4ccc(S(C)(=O)=O)cc4)c3[N+](=O)[O-])CC2)n1

- EC50 [1]: 110 nM
SMILES: CCSc1ccc(Nc2ncnc(N3CCC(c4nc(C(C)C)no4)CC3)c2[N+](=O)[O-])cc1

- EC50 [1]: 4.7 nM
SMILES: CCCS(=O)(=O)c1ccc(Nc2ncnc(N3CCC(c4nc(C(C)C)no4)CC3)c2[N+](=O)[O-])cc1

- EC50 [1]: 5.8 nM
SMILES: CC(C)c1noc(C2CCN(c3ncnc(Nc4ccc(S(C)(=O)=O)cc4)c3[N+](=O)[O-])CC2)n1

- EC50 [1]: 10 nM
SMILES: CCc1noc(C2CCN(c3ncnc(Nc4ccc(S(C)(=O)=O)cc4)c3[N+](=O)[O-])CC2)n1

- EC50 [1]: 430 nM
SMILES: CCCc1noc(C2CCN(c3ncnc(Nc4ccc(S(C)(=O)=O)cc4)c3[N+](=O)[O-])CC2)n1
